In ChEMBL document CHEMBL4190220, “Withanolides from Aeroponically Grown Physalis peruviana and Their Selective Cytotoxicity to Prostate Cancer and Renal Carcinoma Cells” (J Nat Prod, 2017):
Activity calls are given as the source filed them. No cut-off for these calls is given here.

Columns and labels:
ACHN [1] = experiment: Cytotoxicity against human ACHN cells assessed as reduction in cell viability after 72 hrs by CellTiter96 AQueous one solution cell proliferation assay; assay type: functional, cell-based
Outline: (§1)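 MTS viability in RPMI with 5% fetal calf serum, 2.0 mM L-glutamine, nonessential amino acids, 1.0 mM pyruvate, penicillin/streptomycin, 10 mM HEPES and 2-mercaptoethanol. Cells were seeded at 10 000 (LNCaP) or 5000 (others) and grown overnight at 37 °C. Serial dilutions in DMSO went into triplicate wells for 72 h. MTS was read at 490 nm after 2 h. IC50 ± SD from dose–response curves, at least three independent experiments.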

HFF [2] = experiment: Cytotoxicity against HFF cells assessed as reduction in cell viability after 72 hrs by CellTiter96 AQueous one solution cell proliferation assay; assay type: cell-based; conditions: Homo sapiens; outline: as §1
M14 [3] = experiment: Cytotoxicity against human M14 cells assessed as reduction in cell viability after 72 hrs by CellTiter96 AQueous one solution cell proliferation assay; assay type: functional, cell-based; conditions: M14, 72 h
Outline: (§2)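 MTS viability in DMEM with 5% fetal calf serum, 2.0 mM L-glutamine, nonessential amino acids, 1.0 mM pyruvate, penicillin/streptomycin, 10 mM HEPES and 2-mercaptoethanol. 5000 cells were grown overnight at 37 °C. Serial DMSO dilutions went into triplicate wells for 72 h. MTS absorbance was read at 490 nm after 2 h. IC50 ± SD from at least three independent dose–response experiments.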

LNCaP [4] = experiment: Cytotoxicity against human LNCAP cells assessed as reduction in cell viability after 72 hrs by CellTiter96 AQueous one solution cell proliferation assay; assay type: functional, cell-based; outline: as §1
CWR22R [5] = experiment: Cytotoxicity against human 22Rv1 cells assessed as reduction in cell viability after 72 hrs by CellTiter96 AQueous one solution cell proliferation assay; assay type: functional, cell-based; conditions: 22Rv1, 72 h; outline: as §1
SK-MEL-28 [6] = experiment: Cytotoxicity against human SK-MEL-28 cells assessed as reduction in cell viability after 72 hrs by CellTiter96 AQueous one solution cell proliferation assay; assay type: functional, cell-based; conditions: SK-MEL-28, 72 h; outline: as §2
HFF [7] = experiment: Cytotoxicity against HFF cells assessed as reduction in cell viability up to 5 uM after 72 hrs by CellTiter96 AQueous one solution cell proliferation assay; assay type: cell-based; conditions: human
Outline: (§3)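 Cells in RPMI with 5% fetal calf serum, glutamine, nonessential amino acids, pyruvate, HEPES, 2-mercaptoethanol and antibiotics. Seeded at 10 000 (LNCaP) or 5000 (others) and grown overnight at 37 °C, then exposed to compound in DMSO, triplicate wells, 72 h. Read by MTS at 490 nm after 2 h. % cytotoxicity = (A medium − A treatment)/A medium × 100.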

CWR22R [8] = experiment: Cytotoxicity against human 22Rv1 cells assessed as reduction in cell viability up to 5 uM after 72 hrs by CellTiter96 AQueous one solution cell proliferation assay; assay type: functional, cell-based; outline: as §3
SK-MEL-28 [9] = experiment: Cytotoxicity against human SK-MEL-28 cells assessed as reduction in cell viability up to 5 uM after 72 hrs by CellTiter96 AQueous one solution cell proliferation assay; assay type: functional, cell-based
Outline: (§4)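 Melanoma cells in DMEM-based medium (5% fetal calf serum, glutamine, nonessential amino acids, pyruvate, HEPES, 2-mercaptoethanol, antibiotics). 5000 cells were grown overnight at 37 °C, then exposed to compound in DMSO in triplicate wells for 72 h. MTS absorbance at 490 nm after 2 h. % cytotoxicity = (A medium − A treatment)/A medium × 100.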

LNCaP [10] = experiment: Cytotoxicity against human LNCAP cells assessed as reduction in cell viability up to 5 uM after 72 hrs by CellTiter96 AQueous one solution cell proliferation assay; assay type: functional, cell-based; outline: as §3
M14 [11] = experiment: Cytotoxicity against human M14 cells assessed as reduction in cell viability up to 5 uM after 72 hrs by CellTiter96 AQueous one solution cell proliferation assay; assay type: functional, cell-based; outline: as §4
ACHN [12] = experiment: Cytotoxicity against human ACHN cells assessed as reduction in cell viability up to 5 uM after 72 hrs by CellTiter96 AQueous one solution cell proliferation assay; assay type: functional, cell-based; outline: as §3

SMILES	IC50 (ACHN [1]) [nM]	IC50 (HFF [2]) [nM]	IC50 (M14 [3]) [nM]	IC50 (LNCaP [4]) [nM]	IC50 (CWR22R [5]) [nM]	IC50 (SK-MEL-28 [6]) [nM]	Activity (HFF [7])	Activity (CWR22R [8])	Activity (SK-MEL-28 [9])	Activity (LNCaP [10])	Activity (M14 [11])	Activity (ACHN [12])
CC1=C(CO)C[C@H]([C@](C)(O)[C@]2(O)CC[C@@]3(O)[C@@H]4CC=C5CC=CC(=O)[C@]5(C)[C@H]4CC[C@]23C)OC1=O	> 2000	> 2000	> 2000	240	210	> 2000						
CC1=C(C)C(=O)O[C@@H]([C@](C)(O)[C@]2(O)CC[C@@]3(O)[C@@H]4[C@@H](O)C=C5C=CCC(=O)[C@]5(C)[C@H]4CC[C@]23C)C1	> 2000	> 2000	> 2000	940	990	> 2000						
CC1=C(C)C(=O)O[C@@H]([C@](C)(O)[C@]2(O)CC[C@@]3(O)[C@@H]4[C@@H](O)[C@H]5O[C@]56CC=CC(=O)[C@]6(C)[C@H]4CC[C@]23C)C1	> 2000	> 2000	> 2000	330	260	> 2000						
CC1=C(C)C(=O)O[C@@H]([C@](C)(O)[C@]2(O)CC[C@@]3(O)[C@@H]4C[C@H]5O[C@]56[C@@H](O)C=CC(=O)[C@]6(C)[C@H]4CC[C@]23C)C1	> 2000	> 2000	> 2000	160	90	> 2000						
CC1=C(C)C(=O)O[C@@H]([C@](C)(O)[C@]2(O)CC[C@@]3(O)[C@@H]4C[C@H]5O[C@]56CC=CC(=O)[C@]6(C)[C@H]4CC[C@]23C)C1 [WITHANOLIDE E]	460	> 2000	> 2000	60	70	> 2000						
CC1=C(C)C(=O)O[C@@H]([C@](C)(O)[C@]2(O)CC[C@@]3(O)[C@@H]4CC=C5CC=CC(=O)[C@]5(C)[C@H]4CC[C@]23C)C1 [WITHANOLIDE F]	> 2000	> 2000	> 2000	130	70	> 2000						
CC(=O)OC[C@]12CC[C@H]3[C@@H](C[C@H]4O[C@]45CC=CC(=O)[C@]35C)[C@]1(O)CC[C@@]2(O)[C@@](C)(O)[C@H]1CC(C)=C(C)C(=O)O1	570	> 2000	> 2000		30	> 2000						
COc1cccc2c1C(=O)c1c(O)c3c(c(O)c1C2=O)C[C@@](O)(C(=O)CO)C[C@@H]3O[C@H]1C[C@H](N)[C@H](O)[C@H](C)O1 [DOXORUBICIN]	20		90	20	20	250						
CC1=C(C)[C@H](O)[C@H]([C@](C)(O)[C@]2(O)CC[C@@]3(O)[C@@H]4C[C@H]5O[C@]56CC=CC(=O)[C@]6(C)[C@H]4CC[C@]23C)OC1=O	> 2000	> 2000	> 2000	> 2000	890	> 2000						
C[C@H]1C[C@H]([C@](C)(O)[C@]2(O)CC[C@@]3(O)[C@@H]4C[C@H]5O[C@]56CC=CC(=O)[C@]6(C)[C@H]4CC[C@]23C)OC(=O)[C@@H]1C	> 2000	> 2000	> 2000	290	210	> 2000						
CC1=C(C)C(=O)O[C@@H]([C@](C)(O)[C@]2(O)CC[C@@]3(O)[C@@H]4C[C@H](Cl)[C@]5(O)[C@@H](O)C=CC(=O)[C@]5(C)[C@H]4CC[C@]23C)C1							Non-Toxic	inactive	inactive	inactive	inactive	inactive
CC1=C(C)C(=O)O[C@@H]([C@](C)(O)[C@]2(O)CC[C@@]3(O)[C@@H]4CC=C5[C@@H](O)C=CC(=O)[C@]5(C)[C@H]4CC[C@]23C)C1	1000	> 2000	> 2000	110	70	> 2000						
C[C@H]1C(=O)OC[C@H]1C[C@@H](O)[C@](C)(O)C1=CC[C@H]2[C@@H]3C[C@H]4O[C@]45CC=CC(=O)[C@]5(C)[C@H]3CC[C@]12C							Non-Toxic	inactive	inactive	inactive	inactive	inactive
CO[C@H]1C=CC(=O)[C@]2(C)[C@H]3CC[C@]4(C)[C@](O)([C@@](C)(O)[C@H]5CC(C)=C(C)C(=O)O5)CC[C@@]4(O)[C@@H]3C[C@H]3O[C@]132	> 2000	> 2000	> 2000	330	240	> 2000						
C[C@H]1C(=O)OC[C@H]1C[C@@H](O)[C@](C)(O)[C@@]1(O)CC[C@@]2(O)[C@@H]3CC=C4CC=CC(=O)[C@]4(C)[C@H]3CC[C@]12C							Non-Toxic	inactive	inactive	inactive	inactive	inactive
CC1=C(C)[C@H](O)[C@H]([C@](C)(O)[C@H]2CC[C@@]3(O)[C@@H]4C[C@H]5O[C@]56CC=CC(=O)[C@]6(C)[C@H]4CC[C@]23C)OC1=O							Non-Toxic	inactive	inactive	inactive	inactive	inactive
CC1=C(C)C(=O)O[C@@H]([C@](C)(O)[C@]2(O)CC[C@@]3(O)[C@@H]4[C@@H](O)C=C5CC=CC(=O)[C@]5(C)[C@H]4CC[C@]23C)C1	> 2000	> 2000	> 2000	330	560	> 2000						
